We go through four substances from paper PMC11673187 (JACS Au, 2024).

The target of experiment [1] is T1, PTHR1 (Homo sapiens, UniProt Q03431).
T1 sequence (Q03431 27-593): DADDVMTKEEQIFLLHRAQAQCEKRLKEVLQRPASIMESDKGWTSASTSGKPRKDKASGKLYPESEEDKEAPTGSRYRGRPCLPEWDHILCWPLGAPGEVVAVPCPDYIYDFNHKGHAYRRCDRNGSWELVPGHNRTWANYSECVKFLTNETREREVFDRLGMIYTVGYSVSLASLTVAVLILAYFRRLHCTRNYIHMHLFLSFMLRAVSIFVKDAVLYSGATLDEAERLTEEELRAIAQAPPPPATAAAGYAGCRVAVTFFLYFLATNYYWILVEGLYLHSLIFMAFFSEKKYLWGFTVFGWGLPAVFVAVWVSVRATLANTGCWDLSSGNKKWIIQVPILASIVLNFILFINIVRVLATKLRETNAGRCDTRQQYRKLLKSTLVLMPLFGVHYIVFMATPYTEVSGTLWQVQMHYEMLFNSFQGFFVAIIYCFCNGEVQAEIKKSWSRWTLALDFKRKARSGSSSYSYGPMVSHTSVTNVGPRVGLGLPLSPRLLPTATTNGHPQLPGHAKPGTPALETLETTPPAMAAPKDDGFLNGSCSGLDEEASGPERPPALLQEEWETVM
The note with it: fragments of PTH1–34; cited from earlier work.

Experiment [2] concerns Nbs bearing click handles (Nb6EPEG4DBCO and NbALFAbiotinN3). As to the kind of experiment: Assessment of click chemistry. The note with it: Gly vs Ahx linker; azide vs alkyne pairing; S4A-C. A digest of the protocol: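 Click cross-linking run at room temperature in TBS with 10 µM of each nanobody bearing a click handle (DBCO or azide), with or without equimolar dimeric template peptide. Quenched with 500 µM GGG-Lys(azide) peptide, then denatured in Laemmli buffer with 100 mM DTT at 95 °C. Products resolved on 15% polyacrylamide gels and stained. High-MW cross-linked band quantified by densitometry, normalized to a control quenched at T = 0.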

For experiment [3] the following is noted: metal-free, absence of proximity enforcing conditions; cited from earlier work.
Experiment [4] deals with T1, PTHR1. The experiment can be described thus: PTHR1-mediated signaling via Gαs/cAMP. The experiment is classed as cell-based. As to conditions: DPahx 300 nM with various concentrations of Nb-PTH conjugates; Figure 3D, S8. A digest of the protocol: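 HEK293 cells stably expressing PTHR1 and a cAMP luminescence reporter, grown in DMEM with 10% FBS and Pen-Strep, mycoplasma-free. Varying concentrations of the complementary azide and DBCO nanobody–PTH fragment conjugates added with or without 300 nM dimeric peptide. Luminescence normalized to the maximum for the conjugate pair alone; technical replicates in a representative experiment.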

Take “PTH12–34: fragment of PTHR1 agonist peptide PTH1–34 (GKHLNSMERVEWLRKKLQDVHNF; Parathyroid hormone; UniProt P01270 43-65, looked up, fragment)”: the “activity of PTHR1 agonist fragments” value with PTHR1 [1] was “weakly active or inactive”. As to CQADQEAKELARQISGSRLEEELRRRLTE [DPgly], in experiment [2], the cross-linking kinetics result is listed as “no major differences observed”. In the case of dibenzylcyclooctyne [DBCO], the DBCO-azide cycloaddition rate in experiment [3] is on record as about 1 M^–1S^1–.

As to CQADQEAKELARQISZSRLEEELRRRLTE [DPahx], the “DP-potentiated activation of PTHR1” value on PTHR1 [4] is recorded as “DP-potentiated activation of PTHR1”. Moreover, the cross-linking kinetics entry in experiment [2] is “no major differences observed”.
